Laboratory results taken from ChEMBL document CHEMBL3875203, “Small molecule mimics of DFTamP1, a database designed anti-Staphylococcal peptide” (Bioorg Med Chem, 2017).
In brackets after ≈: the same amount, converted by molar mass. Activity calls are given as the source filed them. The calls are words filed in the database; no cut-off is given here.

How the values were obtained:
Escherichia coli [1] = test: Antibacterial activity against Escherichia coli K-12 after overnight incubation by broth microdilution method; format: functional
Pseudomonas aeruginosa [2] = test: Antibacterial activity against Pseudomonas aeruginosa PAO1 after overnight incubation by broth microdilution method; format: functional
Staphylococcus aureus [3] = test: Antibacterial activity against methicillin-resistant Staphylococcus aureus USA300 LAC after overnight incubation by broth microdilution method; format: functional
Procedure, shortened: (§1)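 MIC = lowest concentration with no detectable growth. pH series run at pH 6.8, 7.4 and 8.0. Daptomycin wells carried 2 mM Ca²⁺. Repeated by different investigators on different dates.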

Staphylococcus aureus [4] = test: Ratio of MIC for methicillin-resistant Staphylococcus aureus USA300 in presence of 100 mM NaCl to MIC for methicillin-resistant Staphylococcus aureus USA300 in absence of 100 mM NaCl; format: functional
Procedure, shortened: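 Broth microdilution MIC against S. aureus USA300 in TSB with and without 100 mM NaCl. Inoculum 10⁶ CFU/mL exponential-phase cells, ~20 h at 37°C, OD630 read-out, no-growth endpoint. Ratio of MIC with salt to MIC without salt.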

Staphylococcus aureus [5] = test: Antibacterial activity against Staphylococcus aureus Newman after 20 hrs by microdilution method; format: functional
Procedure, shortened: (§2)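 Incubated ~20 h at 37°C, then read at 630 nm. MIC is the lowest concentration with no detectable growth. Daptomycin assays had 2 mM Ca²⁺ added to the medium. Repeated several times by different investigators.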

Staphylococcus aureus [6] = test: Antibacterial activity against Staphylococcus aureus UAMS-1 after 20 hrs by microdilution method; format: functional; settings: UAMS-1, 20 h; procedure, shortened: as §2
Staphylococcus aureus [7] = test: Antibacterial activity against Staphylococcus aureus USA200 after 20 hrs by microdilution method; format: functional; settings: USA200, 20 h; procedure, shortened: as §2
Staphylococcus aureus [8] = test: Antibacterial activity against Staphylococcus aureus USA400 after 20 hrs by microdilution method; format: functional; settings: USA400, 20 h; procedure, shortened: as §2
Staphylococcus aureus [9] = test: Antibacterial activity against methicillin-resistant Staphylococcus aureus USA300 after 20 hrs by microdilution method; format: functional; settings: USA300, 20 h; procedure, shortened: as §1
Staphylococcus aureus [10] = test: Antibacterial activity against Staphylococcus aureus Mu50 after 20 hrs by microdilution method; format: functional; settings: Mu50, 20 h; procedure, shortened: as §2
Klebsiella pneumoniae = test: Antibacterial activity against Klebsiella pneumoniae ATCC 13883 after 20 hrs by microdilution method; format: functional; settings: ATCC 13883, 20 h; procedure, shortened: as §2
Escherichia coli [11] = test: Antibacterial activity against Escherichia coli ATCC 25922 after 20 hrs by microdilution method; format: functional; settings: ATCC 25922, 20 h; procedure, shortened: as §2
[12] = Hemolytic activity against human RBC after 1 hr; format: ADME, cell-based, Erythrocyte; settings: human red blood cells
Procedure, shortened: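 Human red blood cells were washed three times in normal saline (800 g, 10 min) and made up as a 2% suspension. After centrifugation, supernatant absorbance was read at 545 nm. Lysis was set at 100% for 1% Triton X-100 and 0% for untreated cells; HL50 is the 50% hemolytic concentration.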

Pseudomonas aeruginosa [13] = test: Antibacterial activity against Pseudomonas aeruginosa PAO1 after 20 hrs by microdilution method; format: functional; settings: PAO1, 20 h; procedure, shortened: as §2
[14] = Retention time of the compound by HPLC method; format: physicochemical
[15] = Therapeutic index, ratio of HC50 for human RBC to MIC for methicillin-resistant Staphylococcus aureus USA300; settings: human red blood cells, read-out: TI
Procedure, shortened: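 Supernatant hemoglobin read at 545 nm; 1% Triton X-100 = 100% lysis, untreated = 0%. HL50 divided by USA300 MIC gives the selectivity index.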

Staphylococcus aureus [16] = test: Induction of membrane damage in methicillin-resistant Staphylococcus aureus USA300 measured for 90 mins by propidium iodide staining based fluorescence spectroscopic analysis; format: functional
Staphylococcus aureus [17] = test: Inhibition of methicillin-resistant Staphylococcus aureus USA300 preformed biofilms after 24 hrs by XTT assay; format: functional
Procedure, shortened: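 USA300 biofilms formed for 24 h on polystyrene wells, washed, then treated with compounds for 24 h. Remaining biofilm quantified by XTT reduction (2 h, 37°C, absorbance 450 nm, medium-plus-XTT blank). Compared with untreated control.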

Staphylococcus aureus [18] = test: Antibacterial activity against methicillin-resistant Staphylococcus aureus USA300 after 20 hrs at pH 6.8 to 8 by microdilution method; format: functional; procedure, shortened: as §1
Staphylococcus aureus [19] = test: Inhibition of surface attachment by methicillin-resistant Staphylococcus aureus USA300 assessed as reduction in biofilm formation after 4 hrs by XTT assay; format: functional
Staphylococcus aureus [20] = test: Induction of membrane damage in methicillin-resistant Staphylococcus aureus USA300 measured up to 90 mins by propidium iodide staining based fluorescence spectroscopic analysis

Row | Molecule | Ratio (Staphylococcus aureus [4]) | MIC (Staphylococcus aureus [5]) [µM] | MIC (Staphylococcus aureus [6]) [µM] | MIC (Staphylococcus aureus [7]) [µM] | MIC (Staphylococcus aureus [8]) [µM] | MIC (Staphylococcus aureus [9]) [µM] | MIC (Staphylococcus aureus [10]) [µM] | MIC (Klebsiella pneumoniae) [µM] | MIC (Escherichia coli [11]) [µM] | HC50 at 1 h [12] [µM] | MIC (Pseudomonas aeruginosa [13]) [µM] | Retention_time [14] [min] | selectivity ratio [15] | Activity (Staphylococcus aureus [16]) | also measured
1 | H-GLLSLLSLLGKLL-NH2 | – | – | – | – | – | – | – | – | – | – | – | – | – | – | MIC (Escherichia coli [1]): > 120 µM; MIC (Pseudomonas aeruginosa [2]): > 120 µM; MIC (Staphylococcus aureus [3]): 3.1 µM
2 | CS(=O)(=O)O.CS(=O)(=O)O.Cn1cc(C2(c3cn(C)c4cc(C5=NCCN5)ccc34)CCCCC2)c2ccc(C3=NCCN3)cc21 | <=2 | 12.5 | ≥ 25 | 25 | 12.5 | 12.5 to 25 | 25 | – | – | – | – | – | – | – | –
3 | CS(=O)(=O)O.CS(=O)(=O)O.c1ccc(C(c2c[nH]c3cc(C4=NCCN4)ccc23)c2c[nH]c3cc(C4=NCCN4)ccc23)cc1 | – | – | – | – | – | 25 | – | > 50 | > 50 | 600 | > 50 | 10.643 | 24 | – | –
4 | CCC(CC)(c1c[nH]c2cc(C3=NCCN3)ccc12)c1c[nH]c2cc(C3=NCCN3)ccc12.CS(=O)(=O)O.CS(=O)(=O)O | <=2 | – | – | – | – | 6.2 | – | > 50 | > 50 | 300 | > 50 | 11.015 | 48 | – | –
5 | CC(C)(c1c[nH]c2cc(C3=NCCN3)ccc12)c1c[nH]c2cc(C3=NCCN3)ccc12.CS(=O)(=O)O.CS(=O)(=O)O | – | – | – | – | – | 25 | – | > 50 | > 50 | > 830 | > 50 | 10.005 | 33 | – | –
6 | CS(=O)(=O)O.CS(=O)(=O)O.Clc1ccc(C(c2c[nH]c3cc(C4=NCCN4)ccc23)c2c[nH]c3cc(C4=NCCN4)ccc23)cc1 | <=2 | 6.2 | 12.5 | 6.2 | 6.2 | 3.1 to 6.2 | 6.2 | > 50 | > 50 | 150 | 25 | 11.491 | 24 to 48 | Active | –
7 | CCCCCCCCCC(=O)N[C@@H](Cc1c[nH]c2ccccc12)C(=O)N[C@@H](CC(N)=O)C(=O)N[C@@H](CC(=O)O)C(=O)N[C@@H]1C(=O)NCC(=O)N[C@@H](CCCN)C(=O)N[C@@H](CC(=O)O)C(=O)N[C@H](C)C(=O)N[C@@H](CC(=O)O)C(=O)NCC(=O)N[C@H](CO)C(=O)N[C@@H]([C@H](C)CC(=O)O)C(=O)N[C@@H](CC(=O)c2ccccc2N)C(=O)O[C@@H]1C [DAPTOMYCIN] | – | – | > 12.5 | 0.78 (≈ 1.26 µg/mL) | 0.78 (≈ 1.26 µg/mL) | 0.78 (≈ 1.26 µg/mL) | 3.1 (≈ 5.02 µg/mL) | – | – | – | – | – | – | Active | –
8 | CS(=O)(=O)O.CS(=O)(=O)O.Clc1cccc(Cl)c1C(c1c[nH]c2cc(C3=NCCN3)ccc12)c1c[nH]c2cc(C3=NCCN3)ccc12 | <=2 | 12.5 | > 25 | 12.5 | 12.5 | 6.2 to 12.5 | > 25 | > 50 | > 50 | 300 | > 50 | 10.973 | 24 to 48 | Active | –
9 | CS(=O)(=O)O.CS(=O)(=O)O.c1cc2c(C(c3c[nH]c4cc(C5=NCCN5)ccc34)C3CCCCC3)c[nH]c2cc1C1=NCCN1 | – | – | – | – | – | 3.1 | – | > 50 | > 50 | 20 to 40 | > 50 | 11.832 | 7 to 14 | – | –
10 | Cl.Clc1cccc(Cl)c1C(c1c[nH]c2ccc(C3=NCCN3)cc12)c1c[nH]c2ccc(C3=NCCN3)cc12 | – | – | – | – | – | 12.5 | – | > 50 | > 50 | > 600 | > 50 | 10.537 | > 48 | – | –
11 | CS(=O)(=O)O.CS(=O)(=O)O.NCc1ccc2c(C3(c4c[nH]c5cc(CN)ccc45)CCCCC3)c[nH]c2c1 | – | – | – | – | – | 6.2 to 12.5 | – | > 50 | > 50 | 75 to 150 | > 50 | 10.788 | 12 to 24 | – | –
12 | CCCC(CCC)(c1c[nH]c2cc(C3=NCCN3)ccc12)c1c[nH]c2cc(C3=NCCN3)ccc12.CS(=O)(=O)O.CS(=O)(=O)O | <=2 | 3.1 | 12.5 to 25 | < 1.5 | 3.1 | 1.6 to 3.1 | 3.1 | > 50 | > 50 | 150 | > 50 | 12.102 | 48 to 96 | – | inhibition (INH) (Staphylococcus aureus [17]): 50%; Activity (Staphylococcus aureus [18]): Active; inhibition (INH) (Staphylococcus aureus [19]): 40%; Activity (Staphylococcus aureus [20]): Active
13 | CS(=O)(=O)O.CS(=O)(=O)O.c1cc2c(Cc3c[nH]c4cc(C5=NCCN5)ccc34)c[nH]c2cc1C1=NCCN1 | – | – | – | – | – | 50 | – | > 50 | > 50 | 1300 | > 50 | 9.215 | 26 | – | –
14 | CS(=O)(=O)O.CS(=O)(=O)O.c1cc2c(C3(c4c[nH]c5cc(C6=NCCN6)ccc45)CCCCC3)c[nH]c2cc1C1=NCCN1 | <=2 | 6.2 | 25 | 6.2 | 6.2 | 6.2 | 6.2 | > 50 | > 50 | 150 to 300 | > 50 | 11.276 | 24 to 48 | Active | MIC (Escherichia coli [1]): > 200 µM; MIC (Pseudomonas aeruginosa [2]): 100 µM; MIC (Staphylococcus aureus [3]): 6.2 µM
15 | Brc1cccc(Br)c1C(c1c[nH]c2cc(C3=NCCN3)ccc12)c1c[nH]c2cc(C3=NCCN3)ccc12.CS(=O)(=O)O.CS(=O)(=O)O | – | 3.1 to 6.2 | 6.2 | 3.1 | 3.1 | 3.1 to 12.5 | 6.2 | > 50 | > 50 | 150 | > 50 | 11.159 | 24 to 48 | Active | –
16 | CS(=O)(=O)O.CS(=O)(=O)O.Clc1ccc(C(c2c[nH]c3cc(C4=NCCN4)ccc23)c2c[nH]c3cc(C4=NCCN4)ccc23)c(Cl)c1 | – | – | – | – | – | 3.1 to 6.2 | – | > 50 | 12.5 | 40 | 25 to 50 | 11.924 | 12 | – | –
